pIC50: −log10 of the molar value. Calls of active or inactive are those of the source. The rule behind the calls is not given here.
Assays:
Trypanosoma cruzi [1] = experiment: Antitrypanosomal activity against Trypanosoma cruzi Tulahuen 2 epimastigotes assessed as inhibition of parasite growth after 5 days; type: functional; conditions: Trypanosoma cruzi, Tulahuen 2, 120 h; read-out: ID50 (the source's name)
Procedure, shortened: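 Stationary-phase (10-day) Tulahuen 2 epimastigotes inoculated at 1×10^6 cells/mL in BHI-Tryptose + 5% FBS, 28 °C, drug added from DMSO stock (final DMSO ≤0.4%; control 0.4% DMSO). Growth followed as A600; inhibition from day-5 vs day-0 absorbance relative to control. ID50 = concentration reducing absorbance ratio to 50%; three independent experiments.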

Trypanosoma cruzi [2] = experiment: Inhibition of Mitochondrial dehydrogenase in Trypanosoma cruzi Y epimastigotes at 20 uM after 30 to 240 mins by MTT dye reduction assay in relative to control
Procedure, shortened: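 Y-strain epimastigotes, 10^6 per well in 500 µL, 20 μM compound, 28 °C for 30–240 min with time-matched untreated controls. MTT (50 µL of 5 mg/mL) added for 4 h more, stopped with acidic isopropanol, A570 read; activity expressed as % of untreated parasites.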

Leishmania braziliensis [3] = experiment: Antiparasitic activity against Leishmania braziliensis MHOM/BR/00/LTB300 after 5 days by MTT assay; type: functional; conditions: MHOM/BR/00/LTB300, 120 h, read-out: ID50
Procedure, shortened: (§1)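 Epimastigotes (T. cruzi strains, BHI-Tryptose + 5% FBS, 28 °C) or L. braziliensis LTB300 promastigotes (axenic RPMI + 5% FBS, 28 °C) from exponential culture in 24-well plates; compounds from DMSO stock added for 5 days. Washed in PBS, 0.4 mg/mL MTT at 37 °C for 3 h, formazan dissolved in DMSO, OD595 read. Triplicate per concentration, six growth controls; 1.0–50.0 μM dose-response, ID50 = concentration reducing absorbance ratio to 50%; three independent experiments.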

[4] = Selective index, ratio of ID50 for mouse J774 cells to ID50 for Trypanosoma cruzi Tulahuen 2
Trypanosoma cruzi [5] = experiment: Antitrypanosomal activity against Trypanosoma cruzi CL Brener epimastigotes assessed as parasitic cytotoxicity at 25 uM after 5 days by MTT assay; type: functional
Procedure, shortened: (§2)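 Single 25 μM dose for 5 days on exponential-phase epimastigotes in BHI-Tryptose + 5% FBS, 24-well plates; MTT 0.4 mg/mL, 3 h at 37 °C after PBS wash, formazan in DMSO, OD595. PCyt = [[…] (ODd − ODdm)/(ODc − ODcm)] × 100 with medium-only blanks, compound-in-medium blanks and growth controls; three independent experiments.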

Trypanosoma cruzi [6] = experiment: Antitrypanosomal activity against Trypanosoma cruzi Y epimastigotes after 5 days by MTT assay; type: functional; conditions: 120 h, read-out: ID50; procedure, shortened: as §1
Trypanosoma cruzi [7] = experiment: Antitrypanosomal activity against Trypanosoma cruzi Colombiana assessed as parasitic cytotoxicity at 25 uM after 5 days by MTT assay; type: functional; procedure, shortened: as §2
Trypanosoma cruzi [8] = experiment: Antitrypanosomal activity against Trypanosoma cruzi CL Brener epimastigotes after 5 days by MTT assay; type: functional; conditions: 120 h, read-out: ID50; procedure, shortened: as §1
[9] = Selective index, ratio of ID50 for mouse J774 cells to ID50 for Leishmania braziliensis LTB300
[10] = Cytotoxicity against mouse J774 cells; type: cell-based; conditions: read-out: ID50 (the source's name)
J774 = experiment: Cytotoxicity against mouse J774 cells at 100 uM relative to 5-((hydroxyimino)methyl)-2,2-dimethyl-2H-benzo[d]imidazole 1,3-dioxide; type: cell-based; conditions: j774, 100 µM
Trypanosoma cruzi [11] = experiment: Antitrypanosomal activity against Trypanosoma cruzi CL Brener trypomastigotes infected in Vero cells assessed as parasite lysis at 25 uM after 19 hrs relative to untreated control; type: functional
Procedure, shortened: (§3)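 Cell-culture trypomastigotes released from infected Vero cells (37 °C, 5% CO2, 5–7 days), collected by centrifugation and allowed 4 h at 37 °C to swim off. Supernatant parasites exposed to 10.0–50.0 μM for 2–26 h; lysis counted in a Neubauer chamber relative to untreated parasites; three independent experiments.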

Leishmania braziliensis [12] = experiment: Inhibition of Mitochondrial dehydrogenase in Leishmania braziliensis MHOM/BR/00/LTB300 at 20 uM after 30 to 240 mins by MTT dye reduction assay in relative to control
Trypanosoma cruzi [13] = experiment: Antitrypanosomal activity against Trypanosoma cruzi CL Brener trypomastigotes infected in Vero cells assessed as parasite lysis at 10 uM after 26 hrs relative to untreated control; type: functional; procedure, shortened: as §3
Trypanosoma cruzi [14] = experiment: Decrease of glucose uptake in Trypanosoma cruzi Y epimastigotes after 4 hrs relative to control; type: functional, organism-based
Procedure, shortened: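 Y-strain epimastigotes (80×10^6/mL) washed and resuspended in PBS with 1 mM glucose, exposed 4 h to 20 μM compound from DMSO. Parasite-free supernatant refluxed 1 h with Benedict's reagent; remaining glucose quantified at 700 nm against a calibration curve.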

Trypanosoma cruzi [15] = experiment: Antitrypanosomal activity against Trypanosoma cruzi CL Brener trypomastigotes infected in Vero cells assessed as parasite lysis at 10 uM after 3 hrs relative to untreated control; type: functional; procedure, shortened: as §3
Trypanosoma cruzi [16] = experiment: Antitrypanosomal activity against Trypanosoma cruzi CL Brener trypomastigotes infected in Vero cells assessed as parasite lysis at 10 uM after 2 hrs relative to untreated control; type: functional; procedure, shortened: as §3
Trypanosoma cruzi [17] = experiment: Antitrypanosomal activity against Trypanosoma cruzi CL Brener trypomastigotes infected in Vero cells assessed as parasite lysis at 50 uM after 19 hrs relative to untreated control; type: functional; procedure, shortened: as §3
Trypanosoma cruzi [18] = experiment: Reduction of end products excretion levels in Trypanosoma cruzi Y epimastigotes after 2 days by [1H]NMR method; type: functional, organism-based
Procedure, shortened: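 Y-strain epimastigotes treated 2 days with 5 μM compound; culture centrifuged 1500 g, 10 min, 4 °C, parasite-free supernatant stored at −20 °C. Supernatant plus DMF internal standard and D2O run by 1H NMR with water suppression; metabolite peaks confirmed by spiking and standards, compared to untreated and parasite-free medium.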

Trypanosoma cruzi [19] = experiment: Antitrypanosomal activity against Trypanosoma cruzi CL Brener trypomastigotes infected in Vero cells assessed as parasite lysis at 10 uM after 22 hrs relative to untreated control; type: functional; procedure, shortened: as §3
Trypanosoma cruzi [20] = experiment: Trypanocidal activity against Trypanosoma cruzi CL Brener amastigotes infected in Vero cells assessed as parasite infection at 2.5 uM after 72 hrs
Trypanosoma cruzi [21] = experiment: Trypanocidal activity against Trypanosoma cruzi CL Brener amastigotes infected in Vero cells assessed as parasite infection at 5 uM after 72 hrs; type: functional
Procedure, shortened: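 Vero cells (4×10^7/L) on coverslips in modified Eagle's medium + 3% FBS, 37 °C; after 24 h infected with trypomastigotes (5×10^9/L) ± compound. Non-internalized parasites removed at 24 h, fresh medium ± compound, 72 h further incubation; May-Grünwald-Giemsa stain, 500 cells scored for % infected and amastigotes per cell; endocytic index = product of the two.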

SMILES	pIC50 (Trypanosoma cruzi [1])	Activity (Trypanosoma cruzi [2])	pIC50 (Leishmania braziliensis [3])	Ratio [4]	Activity (Trypanosoma cruzi [5]) [%]	pIC50 (Trypanosoma cruzi [6])	Activity (Trypanosoma cruzi [7]) [%]	Ratio [9]	CC50 [10] [µM]	Activity (J774) [%]	other results
O=C(Cn1ccnc1[N+](=O)[O-])NCc1ccccc1 [BENZNIDAZOLE]	5.13	Active	–	–	–	–	–	–	–	–	–
CC1(C)[N+]([O-])=c2ccc(/C=N/O)cc2=[N+]1[O-]	–	–	< 4.30	6.2	46.6	4.79	21.7	<1.5	77	–	pIC50 (Trypanosoma cruzi [8]): < 4.40
CC1(C)[N+]([O-])=c2cc(Cl)c(Cl)cc2=[N+]1[O-]	4.84	–	5.00	6.9	88.3	5.00	94.4	9.9	100	0.87	–
CC1(Cc2ccccc2)[N+]([O-])=c2ccccc2=[N+]1[O-]	< 4.30	–	4.68	<6	47	–	18.6	14.6	302	0.46	–
Cc1ccc2c(c1)=[N+]([O-])C1(CCCC1)[N+]=2[O-]	5.10	inactive	5.05	8	56.5	4.80	59.3	7.1	63	1.22	Activity (Trypanosoma cruzi [11]): 24%; Activity (Leishmania braziliensis [12]): Active; Activity (Trypanosoma cruzi [13]): 24%; Activity (Trypanosoma cruzi [14]): Active; Activity (Trypanosoma cruzi [15]): 39%; Activity (Trypanosoma cruzi [16]): 1%; Activity (Trypanosoma cruzi [17]): 52%; Activity (Trypanosoma cruzi [18]): Active; Activity (Trypanosoma cruzi [19]): 25%; Activity (Trypanosoma cruzi [20]): 34.8%; Activity (Trypanosoma cruzi [21]): 14.7%
CC1(C)[N+]([O-])=c2ccc(/C=C/c3ccc4c(c3)OCO4)cc2=[N+]1[O-]	5.51	–	–	18.7	–	–	–	–	58	1.37	–
CC1(C)[N+]([O-])=c2ccc(Cl)cc2=[N+]1[O-]	5.00	–	–	3.8	–	–	–	–	38	1.74	–
Cc1ccc2c(c1)=[N+]([O-])C(C)(C)[N+]=2[O-]	5.29	inactive	4.52	–	61.4	5.48	35.1	–	–	–	Activity (Leishmania braziliensis [12]): inactive; Activity (Trypanosoma cruzi [14]): inactive; Activity (Trypanosoma cruzi [18]): Active
[O-][N+]1=c2ccccc2=[N+]([O-])C12CCCC2	5.02	–	5.44	>42.1	83.7	5.19	94.8	>111.1	> 400	0.75	–
CC1(Cc2ccc([N+](=O)[O-])cc2)[N+]([O-])=c2ccccc2=[N+]1[O-]	5.08	–	–	14.5	–	–	–	–	122	0.47	–
Cc1c(Sc2ccccc2)[n+]([O-])c2cc(Cl)c(Cl)cc2[n+]1[O-]	–	Active	–	–	–	–	–	–	–	–	–
